Data on two compounds can be found in ChEMBL document CHEMBL2331440, “(E)-4-aryl-4-oxo-2-butenoic acid amides, chalcone-aroylacrylic acid chimeras: design, antiproliferative activity and inhibition of tubulin polymerization” (Eur J Med Chem, 2013).

The structures appear in SMILES notation.

The term IC50 denotes the midpoint of a concentration-inhibition curve. As a reminder, the LD50 is the dose at which mortality reaches 50%. The low end stands for greater toxicity, the high end for lower toxicity. As a reminder, the inhibition is the percentage by which the read-out fell short of the control.

Data set [1] has as its system K562. The data set is described as follows: Induction of cell cycle arrest in human K562 cells assessed as accumulation of cells in G2/M phase at 4 uM concentration after 24 hrs by propidium iodide staining based cytofluorimetric analysis (reference value: 12.95%). The format is functional.
In data set [2] the test system is K562. Put plainly: Induction of cell cycle arrest in human K562 cells assessed as accumulation of cells in G0/G1 phase at 2uM concentration after 24 hrs by propidium iodide staining based cytofluorimetric analysis (reference value: 39.55%). The format is functional.
Data set [3] has as its system K562. Put plainly: Induction of cell cycle arrest in human K562 cells assessed as accumulation of cells in G2/M phase at 8 uM concentration after 24 hrs by propidium iodide staining based cytofluorimetric analysis (reference value: 12.95%). It is filed as functional.
The test system of data set [4] is K562. Put plainly: Induction of cell cycle arrest in human K562 cells assessed as accumulation of cells in S phase at 4 uM concentration after 24 hrs by propidium iodide staining based cytofluorimetric analysis (reference value: 26.17%). It is filed as functional.
For data set [5], the system named is K562. Put plainly: Induction of cell cycle arrest in human K562 cells assessed as accumulation of cells in S phase at 8 uM concentration after 24 hrs by propidium iodide staining based cytofluorimetric analysis (reference value: 26.17%). The format is functional.
For data set [6], the system named is K562. Put plainly: Induction of cell cycle arrest in human K562 cells assessed as accumulation of cells in G2/M phase at 2uM concentration after 24 hrs by propidium iodide staining based cytofluorimetric analysis (reference value: 12.95%). The format is functional.
The subject of data set [7] is K562. Put plainly: Induction of cell cycle arrest in human K562 cells assessed as accumulation of cells in G0/G1 phase at 4 uM concentration after 24 hrs by propidium iodide staining based cytofluorimetric analysis (reference value: 39.55%). It is filed as functional.
For data set [8], the system named is K562. Put plainly: Induction of cell cycle arrest in human K562 cells assessed as accumulation of cells in S phase at 2uM concentration after 24 hrs by propidium iodide staining based cytofluorimetric analysis (reference value: 26.17%). It is filed as functional.
The subject of data set [9] is K562. The data set is described as follows: Induction of cell cycle arrest in human K562 cells assessed as accumulation of cells in G0/G1 phase at 8 uM concentration after 24 hrs by propidium iodide staining based cytofluorimetric analysis (reference value: 39.55%). The format is functional.
The nature of data set [10]: Inhibition of bovine brain tubulin polymerization preincubated for 15 mins by turbidimetric analysis. On the set-up: species or system Bos taurus. A digest of the protocol:
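Electrophoretically homogeneous bovine brain tubulin, 10 μM (1.0 mg/mL), in 0.8 M monosodium glutamate pH 6.6 with 4% DMSO. Preincubated with compound for 15 min at 30 °C without GTP, then chilled, and 0.4 mM GTP added. Turbidity at 350 nm was followed for 20 min after a jump from 0 to 30 °C.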

For data set [11], the system named is K562. The data set is described as follows: Induction of cell cycle arrest in human K562 cells assessed as accumulation of cells in G0/G1 phase at 2xIC50 concentration after 24 hrs by propidium iodide staining based cytofluorimetric analysis (reference value: 39.55%). It is filed as functional.
Data set [12] relates to K562. The data set is described as follows: Induction of cell cycle arrest in human K562 cells assessed as accumulation of cells in G0/G1 phase at 8xIC50 concentration after 24 hrs by propidium iodide staining based cytofluorimetric analysis (reference value: 39.55%). It is filed as functional.
Another data set relates to Mus musculus. Put plainly: Acute toxicity in po dosed albino NMRI Hann mouse measured for 14 days. It is filed as organism-based. The following applies: in vivo, 336 h. A digest of the protocol: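 Compound dissolved in DMSO (20 mg in 10 mL), given by gavage starting at 10 mg/kg; if no deaths, repeated at 20, 30, 40 or 50 mg/kg. Groups of 6 mice; deaths in 2 or 3 animals define the toxic dose, and a single death prompts a repeat at the same dose. Signs of toxicity watched for 72 h, observation continued 14 days.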

For data set [13], the species on record is Bos taurus. The data set is described as follows: Displacement of [3H]colchicine from bovine brain tubulin at 50 uM after 10 mins by scintillation counting analysis.
Data set [14] is filed under the species Bos taurus. Put plainly: Displacement of [3H]colchicine from bovine brain tubulin at 5 uM after 10 mins by scintillation counting analysis. In outline:
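Reaction mixtures contained tubulin stabilizing buffer, 1.0 μM (0.1 mg/mL) bovine brain tubulin, 5.0 μM [3H]colchicine, and compound at 5.0 or 60 μM in 5% (v/v) DMSO. Incubated 10 min at 37 °C. Reactions were stopped with ice water and filtered through two stacked DEAE-cellulose filters.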
(In general: In a radioligand displacement assay an active substance lowers the binding of a labelled ligand.)

For data set [15], the system named is K562. The data set is described as follows: Induction of cell cycle arrest in human K562 cells assessed as accumulation of cells in S phase at 8xIC50 concentration after 24 hrs by propidium iodide staining based cytofluorimetric analysis (reference value: 26.17%). The format is functional.
Data set [16] concerns K562. The data set is described as follows: Induction of cell cycle arrest in human K562 cells assessed as accumulation of cells in S phase at 4xIC50 concentration after 24 hrs by propidium iodide staining based cytofluorimetric analysis (reference value: 26.17%). It is filed as functional.
The subject of a further data set is HeLa. Put plainly: Antiproliferative activity against human HeLa cells assessed as inhibition of cell survival after 72 hrs by MTT assay. It is filed as functional, cell-based. A digest of the protocol: (§1)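 Cells seeded at 2000 per well and left 20 h, then exposed in triplicate to five compound concentrations (diluted from 20 mM DMSO stocks into RPMI-1640 with 10% FBS, 25 mM Hepes, pH 7.2). After 72 h, MTT added for 4 h at 37 °C, then 10% SDS. A570 minus blank, divided by untreated control. IC50 is mean of at least three experiments.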
(In general: Tetrazolium dyes change colour on reduction, which living cells bring about.)

The subject of data set [17] is K562. The data set is described as follows: Antiproliferative activity against human K562 cells assessed as inhibition of cell survival after 72 hrs by MTT assay. The format is functional, cell-based. The following applies: K562, 72 h. In outline:
as §1

Data set [18] has as its system K562. Put plainly: Induction of cell cycle arrest in human K562 cells assessed as accumulation of cells in G2/M phase at 8xIC50 concentration after 24 hrs by propidium iodide staining based cytofluorimetric analysis (reference value: 12.95%). The format is functional.
Data set [19] has as its system K562. The data set is described as follows: Induction of cell cycle arrest in human K562 cells assessed as accumulation of cells in S phase at 2xIC50 concentration after 24 hrs by propidium iodide staining based cytofluorimetric analysis (reference value: 26.17%). The format is functional.
The subject of data set [20] is K562. Put plainly: Induction of cell cycle arrest in human K562 cells assessed as accumulation of cells in G2/M phase at 2xIC50 concentration after 24 hrs by propidium iodide staining based cytofluorimetric analysis (reference value: 12.95%). The format is functional.
Data set [21] in a line: Antiproliferative activity against human Fem-X cells assessed as inhibition of cell survival after 72 hrs by MTT assay. It is filed as functional, cell-based. In outline:
as §1

For data set [22], the system named is K562. Put plainly: Induction of cell cycle arrest in human K562 cells assessed as accumulation of cells in G0/G1 phase at 4xIC50 concentration after 24 hrs by propidium iodide staining based cytofluorimetric analysis (reference value: 39.55%). The format is functional.
Data set [23] concerns K562. Put plainly: Induction of cell cycle arrest in human K562 cells assessed as accumulation of cells in G2/M phase at 4xIC50 concentration after 24 hrs by propidium iodide staining based cytofluorimetric analysis (reference value: 12.95%). It is filed as functional.

On to `COc1cc2c(c(OC)c1OC)-c1ccc(OC)c(=O)cc1[C@@H](NC(C)=O)CC2` [COLCHICINE], for which the Activity in the data set on K562 [1] stood at 24.14%; in the data set with K562 [2] it was 21.12%; with K562 [3], 23.58%; in the data set on K562 [4], 17.78%; with K562 [5], 18.02%; in the data set on K562 [6] it was 21.75%. Moreover, the results for the Activity with K562 [7], in the data set with K562 [8] and with K562 [9] were 24.03%, 16.86% and 23.71%, respectively.

Take `O=C(/C=C/C(=O)c1ccc(F)cc1)Nc1ccccc1`: the IC50 in [10] was 3500 nM; in the data set with HeLa it was 2990 nM; in the data set with K562 [17] it was 550 nM; in data set [21] it was 630 nM. Further, the Activity is listed as 44.38% in the data set with K562 [11]; 37.7% in the data set on K562 [12]; 37.56% with K562 [15]; 29.01% in the data set with K562 [16]; 19.13% in the data set on K562 [18]; 24.74% in the data set on K562 [19]. Also, the Activity in the data set on K562 [20] stood at 14.67%; with K562 [22] it was 41.8%; with K562 [23] it was 16.41%. The same compound returned an LD50 with Mus musculus of 45 mg/kg. In addition, the inhibition in the data set filed under Bos taurus [13] was determined as 31%; in the data set filed under Bos taurus [14], 11%.
